The list is not random: actives were taken first. Their share in the collection is about 3.8%.
DENV2 CPE = protects cells from dengue virus 2 cytopathic effect; DENV2-infected cells, cytopathic effect rescue, plate reader; CPE inhibition, % at 9.99 µM; hit rate 1.7% among 350,000; AID 651640; in the data active = CPE inhibition above about 20%, passing the limit was not always enough; tested in BHK-21 cells
FN deposit inh = fibronectin deposition inhibition | AH1F fibroblasts, Alexa488-fibronectin deposition fluorescence, overnight | inhibition, % at 12.6 µM | hit rate 0.086% among 350,000;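 active = mean inhibition across replicates of 30% or more, regardless of how many single replicates reach that level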
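Test system: AH1F fibroblast monolayer depositing Alexa488-labelled fibronectin into matrix. Input: 10000 cells per well. Technique: fluorescence, ex 485 nm, em 525 nm. Buffer or medium: DMEM plus 2% serum, read in PBS. Timing: 1 h cell adhesion before compound, then overnight fibronectin incubation. Compound: single dose, pinned. Read-out basis: inhibition from reduced deposited-fibronectin fluorescence.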
XiGFP reactiv = activators of X-chromosome reactivation in mouse fibroblasts; XiGFP mouse fibroblasts, % GFP-positive cells imaging, 3 d; cells co-treated with 5-aza-dC sensitizer; scaled so ellipticine positive control = 100%; activation, % at 7.58 µM; hit rate 0.055% among 360,000; AID 743238;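 active = mean normalized replicate activation at least 10% and every replicate at or above 10%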
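Material: XiGFP fibroblasts, SV40-immortalized; Buffer or medium: DMEM containing 5-aza-dC; Compound dosing: single point; Times: 3 days compound exposure.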
SIRT5 inh = sirtuin-5 (human) deacylase inhibition; hit rate 1.1% among 330,000; inhibition, % at 15 µM; AID 652115; Purified SirT5, succinyl-peptide AMC, trypsin-coupled fluorescence; in the data active = inhibition above about 15%
Target sequence (Q9NXA8 whole entry, looked up): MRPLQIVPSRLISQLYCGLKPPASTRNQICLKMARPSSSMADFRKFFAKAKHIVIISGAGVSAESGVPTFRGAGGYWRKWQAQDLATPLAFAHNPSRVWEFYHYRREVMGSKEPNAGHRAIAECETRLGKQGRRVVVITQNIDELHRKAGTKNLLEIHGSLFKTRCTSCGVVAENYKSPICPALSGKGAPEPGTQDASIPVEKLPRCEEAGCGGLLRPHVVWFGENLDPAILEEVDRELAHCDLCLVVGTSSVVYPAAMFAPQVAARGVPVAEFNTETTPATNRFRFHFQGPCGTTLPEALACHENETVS
ARNT-TACC3 inh = ARNT/TACC3 interaction disruption; AlphaScreen His-ARNT PAS-B/GST-TACC3 binding, luminescence; TACC3 fragment carries E629A point mutation; hit rate 0.66% among 390,000; Q9Y6A5; inhibition, % at 9.99 µM;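 active = mean inhibition of replicates at least 50% and at least half of replicates each reaching 50%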
FGF22 binding = shifts melting point of recombinant human FGF22; Q9HCT0; recombinant FGF22 thermal shift, SYPRO orange fluorescence; percent of sucrose octasulfate shift, DMSO zero; activity (Tm shift, normalised), % at 9.99 µM; hit rate 1.5% among 340,000; AID 651658;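 active = mean Tm shift, scaled 0 neutral to 100 positive control, at about 1.3% or above, every replicate too, limit read from the data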
Target sequence (Q9HCT0 whole entry, looked up): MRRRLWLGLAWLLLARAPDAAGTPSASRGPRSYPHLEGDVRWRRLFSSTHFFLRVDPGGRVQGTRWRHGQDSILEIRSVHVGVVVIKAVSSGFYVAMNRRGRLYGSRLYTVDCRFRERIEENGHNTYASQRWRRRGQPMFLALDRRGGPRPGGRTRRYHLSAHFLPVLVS
Numbers stand for hits.

`Cc1ccc(S(=O)(=O)Nc2ccc3c(c2)C(=O)N([C@H](C)CO)C[C@@H](C)[C@H](CN(C)Cc2ccc(Cl)c(Cl)c2)OCCCC[C@@H](C)O3)cc1` gave DENV2 CPE inactive, FN deposit inh inactive, XiGFP reactiv inactive, SIRT5 inh inactive and FGF22 binding inactive.
For O=C1CCC(C(=O)OCC(=O)Nc2ccc(SC(F)F)cc2)=NN1 the results were DENV2 CPE 29, FN deposit inh inactive, XiGFP reactiv inactive, SIRT5 inh inactive and FGF22 binding inactive.
For CCCCSc1n[nH]c(=S)c2nc[nH]c12 the results were DENV2 CPE inactive, FN deposit inh inactive, XiGFP reactiv inactive, ARNT-TACC3 inh inactive and FGF22 binding 43.
For C[C@@H]1CN([C@@H](C)CO)C(=O)c2cc(NC(=O)C3CC3)ccc2O[C@@H]1CN(C)C(=O)Nc1ccccc1 the results were DENV2 CPE inactive, XiGFP reactiv inactive, SIRT5 inh inactive, ARNT-TACC3 inh inactive and FGF22 binding inactive.
Screening CC(=O)N(C)C[C@@H]1Oc2ncc(C#CC3(O)CCCC3)cc2C(=O)N([C@H](C)CO)C[C@@H]1C returned DENV2 CPE 31, FN deposit inh inactive, XiGFP reactiv inactive, SIRT5 inh inactive, ARNT-TACC3 inh inactive and FGF22 binding inactive.
N#C[C@H]1[C@H](c2ccc(C3=CCCCC3)cc2)[C@@H](CO)N1C(=O)c1cccc(F)c1 was read as DENV2 CPE inactive, FN deposit inh inactive, XiGFP reactiv inactive, ARNT-TACC3 inh inactive and FGF22 binding inactive.
For Cc1csc(NC(=O)CSc2sc3c(O)cc(=O)[nH]c3c2C#N)n1 the results were DENV2 CPE inactive, FN deposit inh inactive, XiGFP reactiv inactive, SIRT5 inh 41.6, ARNT-TACC3 inh inactive and FGF22 binding inactive.
For CCC1(c2ccc(F)cc2)NC(=O)N(CC(=O)Nc2ccc(S(N)(=O)=O)cc2)C1=O (configuration not stated) the results were DENV2 CPE inactive, XiGFP reactiv inactive, SIRT5 inh inactive, ARNT-TACC3 inh inactive and FGF22 binding inactive.
CSc1ccccc1C(=O)N1CCCCC1 was read as DENV2 CPE inactive, FN deposit inh inactive, XiGFP reactiv inactive, SIRT5 inh 20, ARNT-TACC3 inh inactive and FGF22 binding inactive.
COc1ccc(/C=N\NC(=O)c2ccccc2[N+](=O)[O-])cc1COc1c(F)c(F)c(F)c(F)c1F was read as DENV2 CPE inactive, FN deposit inh inactive, XiGFP reactiv inactive, SIRT5 inh inactive and FGF22 binding 4.1.
COc1cccc(NC(=O)N[C@@H]2C=C[C@@H](CC(=O)NCc3ccncn3)O[C@@H]2CO)c1 was read as DENV2 CPE inactive, FN deposit inh inactive, XiGFP reactiv inactive, SIRT5 inh inactive and FGF22 binding inactive.
Screening COc1cccc(NC(=O)CSc2nn3c(=O)c(C)nnc3s2)c1 returned DENV2 CPE inconclusive, XiGFP reactiv inactive, SIRT5 inh inactive, ARNT-TACC3 inh 67 and FGF22 binding inactive.
`C/C(=N\NC(N)=O)c1cccc(Cl)c1` gave DENV2 CPE 38, FN deposit inh inactive, XiGFP reactiv inactive, SIRT5 inh inactive, ARNT-TACC3 inh inactive and FGF22 binding inactive.
`COCCN=c1scc(-c2ccccc2)n1/N=C/c1c[nH]c2ccccc12` gave DENV2 CPE inactive, FN deposit inh inactive, XiGFP reactiv inactive, ARNT-TACC3 inh inactive and FGF22 binding inactive.
`COc1ccc(-c2ccccc2[C@@H]2[C@H](C#N)N(C(=O)C3CC3)[C@H]2CO)cc1` gave DENV2 CPE 45, FN deposit inh inactive, XiGFP reactiv inactive, SIRT5 inh inactive and FGF22 binding inactive.
COc1ccc(-n2nc(C(=O)NCC(=O)NCC3COc4ccccc4O3)c3ccccc3c2=O)cc1 (configuration not stated) was read as DENV2 CPE inactive, FN deposit inh inactive, XiGFP reactiv inactive, SIRT5 inh inactive, ARNT-TACC3 inh inactive and FGF22 binding 43.1.
COc1ccc(/C=N/NC(=O)CNc2ccc(Br)cc2)c(C(=O)O)c1OC was read as DENV2 CPE inactive, FN deposit inh inactive, XiGFP reactiv inactive, SIRT5 inh inactive, ARNT-TACC3 inh inactive and FGF22 binding 44.
CC=Cc1ccc2n(c1=O)C[C@@H]1[C@@H](CO)[C@H](C(=O)Nc3ccc(-c4ccccc4)cc3)[C@H]2N1C(=O)CC (mixture of isomers) was read as DENV2 CPE inactive, FN deposit inh inactive, XiGFP reactiv inactive, SIRT5 inh inactive, ARNT-TACC3 inh inactive and FGF22 binding inactive.
COCCN=c1scc(-c2cccs2)n1/N=C/c1ccc(O)c(O)c1O was read as DENV2 CPE inactive, FN deposit inh inactive, XiGFP reactiv inactive, SIRT5 inh inactive, ARNT-TACC3 inh 63.6 and FGF22 binding 89.0.
C[C@H](CO)N1C[C@H](C)[C@H](CN(C)C(=O)Nc2ccc3c(c2)OCO3)Oc2ccc(NC(=O)CCN3CCOCC3)cc2C1=O was read as DENV2 CPE inactive, XiGFP reactiv inactive, SIRT5 inh inactive, ARNT-TACC3 inh inactive and FGF22 binding inactive.
Screening CCN1C[C@@H]2[C@@H]3C(=O)N(Cc4ccccc4)C(=O)[C@@H]3[C@](Cc3ccccc3)(C1=O)N2C(=O)c1ccc(C)cc1 returned DENV2 CPE inactive, FN deposit inh inactive, XiGFP reactiv inactive, SIRT5 inh 17, ARNT-TACC3 inh inactive and FGF22 binding inactive.
For COc1ccc(S(=O)(=O)Nc2ccc3c(c2)CC(=O)N([C@H](C)CO)C[C@H](C)[C@H](CN(C)C(=O)NC(C)C)O3)cc1 the results were DENV2 CPE 64, FN deposit inh inactive, XiGFP reactiv inactive, SIRT5 inh inactive, ARNT-TACC3 inh inactive and FGF22 binding inactive.
Screening COc1ccc(NC(=O)Nc2ccc3c(c2)C(=O)N([C@H](C)CO)C[C@H](C)[C@H](CN(C)Cc2ccccc2)OCCCC[C@H](C)O3)cc1 returned DENV2 CPE inactive, FN deposit inh inactive, XiGFP reactiv inactive, SIRT5 inh inactive, ARNT-TACC3 inh inactive and FGF22 binding inactive.
For CC(C)NCC(O)COc1ccc(Br)cc1 (configuration not stated) the results were DENV2 CPE inactive, FN deposit inh inactive, XiGFP reactiv inactive, SIRT5 inh inactive and FGF22 binding 44.
CCN(CC(=O)Nc1c(F)cccc1F)C(=O)c1ccc(C(=O)c2ccccc2)cc1 was read as DENV2 CPE inactive, FN deposit inh inactive, XiGFP reactiv inactive, SIRT5 inh inactive, ARNT-TACC3 inh inactive and FGF22 binding inactive.
For C[C@H](CO)N1C[C@H](C)[C@H](CN(C)S(=O)(=O)c2cccs2)OCc2ccccc2-c2ccccc2C1=O the results were DENV2 CPE inactive, FN deposit inh inactive, XiGFP reactiv inactive, SIRT5 inh inactive, ARNT-TACC3 inh inactive and FGF22 binding inactive.

Bioassay records as filed in PubChem.
